Each block holds one compound with its values, some of them ahead of it. Calls of active or inactive are those of the source. The rule behind the calls is not given here.
Assays:
Mus musculus [1] = species: Mus musculus; assay: Immunostimulatory activity in BALB/c mouse splenocytes assessed as induction of IL-12 production at 10 uM after 24 hrs by ELISA relative to GD2; type: functional, Splenocyte
How it was run: (§1)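 Mouse splenocytes were seeded at 1 × 10^6/mL and incubated 24 h with serial dilutions of free ligand or conjugates. Antigen and conjugate concentrations were scaled for conjugation ratio: one-sixth for BSA, one-fifth for OVA and MSA, equal for MG7, one-quarter for thymosin. Supernatant IFN-γ and IL-12 were measured by ELISA and expressed as conjugated/free ligand ratios. Data are triplicates from one of three experiments.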

Mus musculus [2] = assay: Immunostimulatory activity in C57BL/6 mouse assessed as increase in IFN-gamma level in serum at 0.18 umol, iv at 2 hrs by luminex bead microassay relative to control; type: functional, organism-based
How it was run: (§2)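 C57BL/6 mice (n = 5 per group) received 0.18 μmol intravenously. Serum was collected at set times after injection, and IFN-γ and IL-12 were measured by Luminex assay against saline-treated controls. Data are mean ± SEM of two independent experiments.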

Mus musculus [3] = species: Mus musculus; assay: Immunostimulatory activity in BALB/c mouse splenocytes assessed as induction of IFN-gamma production at 10 uM after 24 hrs by ELISA relative to GD2; type: functional, Splenocyte; how it was run: as §1
Mus musculus [4] = assay: Immunostimulatory activity in C57BL/6 mouse assessed as increase in IFN-gamma level in serum at 0.18 umol, iv after 2 to 48 hrs by luminex bead microassay relative to control; type: functional, organism-based; how it was run: as §2
Mus musculus [5] = species: Mus musculus; assay: Immunostimulatory activity in BALB/c mouse splenocytes assessed as induction of IFN-gamma production at 10 uM after 24 hrs by ELISA in presence of MG7 relative to GD2; type: functional, Splenocyte; how it was run: as §1
Mus musculus [6] = assay: Immunostimulatory activity in C57BL/6 mouse assessed as increase in IgG1 level in serum at 0.83 nmol, sc administered every 7 days measured up to 30 days by ELISA in presence of BSA; type: functional, organism-based
How it was run: (§3)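 Mice were immunized with antigen, free ligand or conjugate, and serum was collected every 7 days from day 0 to day 30. BSA- or OVA-specific IgG1 and IgG2a were measured by ELISA. Data are mean ± SEM of triplicate from one of three independent experiments.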

Mus musculus [7] = species: Mus musculus; assay: Immunostimulatory activity in BALB/c mouse splenocytes assessed as induction of IFN-gamma production at 10 uM after 24 hrs by ELISA in presence of BSA relative to GD2; type: functional, Splenocyte; how it was run: as §1
Mus musculus [8] = assay: Immunostimulatory activity in C57BL/6 mouse assessed as increase in IFN-gamma level in serum at 0.18 umol, iv after 2 to 6 hrs by luminex bead microassay in presence of MSA relative to control; type: functional, organism-based; how it was run: as §2
Mus musculus [9] = species: Mus musculus; assay: Immunostimulatory activity in BALB/c mouse splenocytes assessed as induction of IFN-gamma production at 10 uM after 24 hrs by ELISA in presence of MSA relative to GD2; type: functional, Splenocyte; how it was run: as §1
Mus musculus [10] = species: Mus musculus; assay: Immunostimulatory activity in BALB/c mouse splenocytes assessed as induction of IL-12 production at 10 uM after 24 hrs by ELISA in presence of MG7 relative to GD2; type: functional, Splenocyte; how it was run: as §1
Mus musculus [11] = species: Mus musculus; assay: Immunostimulatory activity in BALB/c mouse splenocytes assessed as induction of IL-12 production at 10 uM after 24 hrs by ELISA in presence of BSA relative to GD2; type: functional, Splenocyte; how it was run: as §1
[12] = biological target: T1, Toll-like receptor 7 (Mus musculus) (UniProt P58681); assay: Agonist activity at TLR7 in mouse BMDM assessed as increase in IL-12 production at 2 uM after 24 hrs by ELISA in presence of BSA
T1 sequence (whole entry): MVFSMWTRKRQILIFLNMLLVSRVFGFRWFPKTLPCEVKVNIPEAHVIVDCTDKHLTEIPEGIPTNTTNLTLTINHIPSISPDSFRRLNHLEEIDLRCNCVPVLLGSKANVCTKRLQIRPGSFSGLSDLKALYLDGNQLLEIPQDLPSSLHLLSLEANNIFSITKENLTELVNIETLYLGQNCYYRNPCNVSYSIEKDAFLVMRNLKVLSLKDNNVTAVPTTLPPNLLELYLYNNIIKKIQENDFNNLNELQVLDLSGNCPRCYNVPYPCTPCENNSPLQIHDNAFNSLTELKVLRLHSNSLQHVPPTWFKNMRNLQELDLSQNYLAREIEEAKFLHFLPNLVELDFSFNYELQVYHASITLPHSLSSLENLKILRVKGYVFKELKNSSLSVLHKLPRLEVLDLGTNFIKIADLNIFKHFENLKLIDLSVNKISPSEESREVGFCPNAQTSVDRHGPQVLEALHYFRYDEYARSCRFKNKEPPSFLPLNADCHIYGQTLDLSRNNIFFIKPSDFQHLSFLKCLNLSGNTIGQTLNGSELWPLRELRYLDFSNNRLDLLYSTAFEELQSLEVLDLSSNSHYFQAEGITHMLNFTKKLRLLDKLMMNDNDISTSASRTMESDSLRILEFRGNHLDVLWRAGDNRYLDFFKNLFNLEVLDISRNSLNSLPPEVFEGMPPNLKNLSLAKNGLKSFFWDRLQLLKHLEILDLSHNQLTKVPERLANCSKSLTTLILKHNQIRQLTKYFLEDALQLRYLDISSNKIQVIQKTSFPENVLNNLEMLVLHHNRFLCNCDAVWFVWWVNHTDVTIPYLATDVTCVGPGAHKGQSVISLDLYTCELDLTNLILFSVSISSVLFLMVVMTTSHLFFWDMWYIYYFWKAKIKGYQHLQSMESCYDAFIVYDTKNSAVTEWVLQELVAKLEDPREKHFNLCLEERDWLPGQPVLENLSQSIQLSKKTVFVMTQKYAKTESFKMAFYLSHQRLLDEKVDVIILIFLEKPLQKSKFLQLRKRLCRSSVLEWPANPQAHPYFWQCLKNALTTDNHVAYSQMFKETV
How it was run: (§4)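 BMDM from wild-type or TLR7−/− mice were seeded at 1 × 10^6/mL. They were incubated 24 h with 2 μM antigen conjugates, with the free ligand at 10 μM. IL-12 in culture supernatants was measured by ELISA. Data are mean ± SEM of triplicates from one of three independent experiments. Only material with endotoxin <5 EU/mg was used.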

Mus musculus [13] = species: Mus musculus; assay: Immunostimulatory activity in BALB/c mouse splenocytes assessed as induction of IL-12 production at 10 uM after 24 hrs by ELISA in presence of thymosin relative to GD2; type: functional, Splenocyte; how it was run: as §1
Mus musculus [14] = assay: Immunostimulatory activity in C57BL/6 mouse assessed as increase in IFN-gamma level in serum at 0.18 umol, iv after 2 to 6 hrs by luminex bead microassay in presence of BSA relative to control; type: functional, organism-based; how it was run: as §2
Mus musculus [15] = assay: Immunostimulatory activity in C57BL/6 mouse assessed as increase in IgG1 level in serum at 1 nmol, sc administered every 7 days measured up to 30 days by ELISA in presence of OVA; type: functional, organism-based; how it was run: as §3
Mus musculus [16] = assay: Immunostimulatory activity in C57BL/6 mouse assessed as increase in IFN-gamma level in serum at 0.18 umol, iv after 2 to 6 hrs by luminex bead microassay in presence of OVA relative to control; type: functional, organism-based; how it was run: as §2
[17] = biological target: T1, Toll-like receptor 7 (Mus musculus); assay: Agonist activity at TLR7 in mouse BMDM assessed as increase in IL-12 production at 2 uM after 24 hrs by ELISA in presence of MSA; how it was run: as §4
[18] = biological target: T1, Toll-like receptor 7 (Mus musculus); assay: Agonist activity at TLR7 in mouse BMDM assessed as increase in IL-12 production at 2 uM after 24 hrs by ELISA in presence of MG7; how it was run: as §4
Mus musculus [19] = assay: Immunostimulatory activity in C57BL/6 mouse assessed as increase in IgG2a level in serum at 1 nmol, sc administered every 7 days measured up to 30 days by ELISA in presence of OVA; type: functional, organism-based; how it was run: as §3
Mus musculus [20] = assay: Immunostimulatory activity in C57BL/6 mouse assessed as increase in IgG1 level in serum at 5 nmol, sc administered every 7 days measured up to 30 days by ELISA; type: functional, organism-based; how it was run: as §3
Mus musculus [21] = assay: Immunostimulatory activity in C57BL/6 mouse assessed as increase in IFN-gamma level in serum at 0.18 umol, iv after 2 to 6 hrs by luminex bead microassay in presence of MG7 relative to control; type: functional, organism-based; how it was run: as §2
Mus musculus [22] = species: Mus musculus; assay: Immunostimulatory activity in BALB/c mouse splenocytes assessed as induction of IL-12 production at 10 uM after 24 hrs by ELISA in presence of MSA relative to GD2; type: functional, Splenocyte; how it was run: as §1
Mus musculus [23] = species: Mus musculus; assay: Immunostimulatory activity in BALB/c mouse splenocytes assessed as induction of IFN-gamma production at 10 uM after 24 hrs by ELISA in presence of thymosin relative to GD2; type: functional, Splenocyte; how it was run: as §1
[24] = biological target: T1, Toll-like receptor 7 (Mus musculus); assay: Agonist activity at TLR7 in mouse BMDM assessed as increase in IL-12 production at 2 uM after 24 hrs by ELISA in presence of thymosin; how it was run: as §4
[25] = biological target: T1, Toll-like receptor 7 (Mus musculus); assay: Agonist activity at TLR7 in mouse BMDM assessed as increase in IL-12 production at 2 uM after 24 hrs by ELISA in presence of OVA; how it was run: as §4
Mus musculus [26] = assay: Immunostimulatory activity in C57BL/6 mouse assessed as increase in IFN-gamma level in serum at 0.18 umol, iv after 2 to 6 hrs by luminex bead microassay in presence of thymosin relative to control; type: functional, organism-based; how it was run: as §2
Mus musculus [27] = species: Mus musculus; assay: Immunostimulatory activity in BALB/c mouse splenocytes assessed as induction of IL-12 production at 10 uM after 24 hrs by ELISA in presence of OVA relative to GD2; type: functional, Splenocyte; how it was run: as §1
Mus musculus [28] = assay: Immunostimulatory activity in C57BL/6 mouse assessed as increase in IgG2a level in serum at 0.83 nmol, sc administered every 7 days measured up to 30 days by ELISA in presence of BSA; type: functional, organism-based; how it was run: as §3
Mus musculus [29] = assay: Immunostimulatory activity in C57BL/6 mouse assessed as increase in IgG2a level in serum at 5 nmol, sc administered every 7 days measured up to 30 days by ELISA; type: functional, organism-based; how it was run: as §3
Mus musculus [30] = species: Mus musculus; assay: Immunostimulatory activity in BALB/c mouse splenocytes assessed as induction of IFN-gamma production at 10 uM after 24 hrs by ELISA in presence of OVA relative to GD2; type: functional, Splenocyte; how it was run: as §1

SMILES: COCCOc1nc(N)c2nc(O)n(Cc3ccc(C=O)cc3)c2n1
fold change (FC) (Mus musculus [1]): 61
Activity (Mus musculus [2]): Active
fold change (FC) (Mus musculus [3]): 524
Activity (Mus musculus [4]): inactive

Activity [12]: Active
Activity [17]: Active
Activity [18]: Active
Activity [24]: Active
Activity [25]: Active
SMILES: COCCOc1nc(N)c2nc(O)n(CCCC(=O)O)c2n1
fold change (FC) (Mus musculus [5]): 550
Activity (Mus musculus [6]): Active
fold change (FC) (Mus musculus [7]): 488
Activity (Mus musculus [8]): Active
fold change (FC) (Mus musculus [9]): 575
fold change (FC) (Mus musculus [10]): 52
fold change (FC) (Mus musculus [11]): 16
fold change (FC) (Mus musculus [13]): 409
Activity (Mus musculus [14]): Active
Activity (Mus musculus [15]): Active
Activity (Mus musculus [16]): Active
Activity (Mus musculus [19]): Active
Activity (Mus musculus [20]): inactive
Activity (Mus musculus [21]): Active
fold change (FC) (Mus musculus [22]): 42
fold change (FC) (Mus musculus [23]): 1511
Activity (Mus musculus [26]): Active
fold change (FC) (Mus musculus [27]): 175
Activity (Mus musculus [28]): Active
Activity (Mus musculus [4]): inactive
Activity (Mus musculus [29]): inactive
fold change (FC) (Mus musculus [30]): 73
